According to ChEMBL document CHEMBL4049426, “Identification of the Clinical Candidate (R)-(1-(4-Fluorophenyl)-6-((1-methyl-1H-pyrazol-4-yl)sulfonyl)-4,4a,5,6,7,8-hexahydro-1H-pyrazolo[3,4-g]isoquinolin-4a-yl)(4-(trifluoromethyl)pyridin-2-yl)methanone (CORT125134): A Selective Glucocorticoid Receptor (GR) Antagonist” (J Med Chem, 2017):
pIC50: −log10 of the molar value. The source made the active and inactive calls. The rule behind the calls is not given here.

Key:
Cytochrome P450 1A2 = target: T1, Cytochrome P450 1A2 (Homo sapiens, UniProt P05177); test: Inhibition of CYP1A2 (unknown origin); type: ADME
T1 sequence (P05177 whole entry): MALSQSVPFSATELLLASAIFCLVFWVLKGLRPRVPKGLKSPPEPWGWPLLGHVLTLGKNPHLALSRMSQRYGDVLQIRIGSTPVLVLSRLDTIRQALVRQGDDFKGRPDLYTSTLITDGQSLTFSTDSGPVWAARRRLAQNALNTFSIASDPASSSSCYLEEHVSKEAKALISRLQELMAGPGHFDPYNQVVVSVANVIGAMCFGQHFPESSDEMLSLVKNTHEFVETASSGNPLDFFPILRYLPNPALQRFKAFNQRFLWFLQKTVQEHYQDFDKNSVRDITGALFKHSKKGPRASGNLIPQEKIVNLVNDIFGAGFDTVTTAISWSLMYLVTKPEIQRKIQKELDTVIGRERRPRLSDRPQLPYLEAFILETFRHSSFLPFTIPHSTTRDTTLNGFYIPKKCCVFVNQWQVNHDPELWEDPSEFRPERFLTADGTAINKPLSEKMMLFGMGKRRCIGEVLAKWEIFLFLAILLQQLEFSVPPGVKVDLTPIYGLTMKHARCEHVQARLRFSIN

[1] = AUC in monkey plasma at 20 mg/kg, po measured up to 24 hrs by LC/MS analysis; type: ADME, organism-based, Macaca mulatta; parameters: dose 20 mg/kg, time < 24 hr, route oral; details: rhesus monkey
Procedure, shortened: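 Monkey i.v./p.o. study: oral 20mg/kg in 10% DMSO, 0.1% Tween 80, 0.5% hydroxypropylmethylcellulose in water; i.v. dose 1mg/kg.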

[2] = Cmax in Sprague-Dawley CD-1 rat plasma at 5 mg/kg, po administered through gavage measured up to 24 hrs by LC/MS analysis; type: ADME, organism-based; parameters: dose 5 mg/kg, route oral
Procedure, shortened: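 Jugular-catheterized male Sprague Dawley CD-1 rats (220-250g). Oral arm: five rats, 5mg/kg gavage, 1mg/mL in DMSO:0.5% methylcellulose 10:90, 5mL/kg, sampled pre-dose and 0.25-24 h. i.v. arm: three rats, 1mg/kg, 0.5mg/mL in DMSO:PEG400:propylene glycol 10:45:45, sampled pre-dose and 0.08-24 h. Plasma by LC/MS.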

Macaca mulatta = organism: Macaca mulatta; test: Agonist activity at monkey glucocorticoid receptor in primary hepatocytes assessed as induction of tyrosine amino transferase activity measured after 20 hrs; type: cell-based
Cytochrome P450 2D6 = Cytochrome P450 2D6 (Homo sapiens, UniProt P10635); test: Inhibition of CYP2D6 (unknown origin); type: ADME
Chain of Cytochrome P450 2D6 (P10635 whole entry): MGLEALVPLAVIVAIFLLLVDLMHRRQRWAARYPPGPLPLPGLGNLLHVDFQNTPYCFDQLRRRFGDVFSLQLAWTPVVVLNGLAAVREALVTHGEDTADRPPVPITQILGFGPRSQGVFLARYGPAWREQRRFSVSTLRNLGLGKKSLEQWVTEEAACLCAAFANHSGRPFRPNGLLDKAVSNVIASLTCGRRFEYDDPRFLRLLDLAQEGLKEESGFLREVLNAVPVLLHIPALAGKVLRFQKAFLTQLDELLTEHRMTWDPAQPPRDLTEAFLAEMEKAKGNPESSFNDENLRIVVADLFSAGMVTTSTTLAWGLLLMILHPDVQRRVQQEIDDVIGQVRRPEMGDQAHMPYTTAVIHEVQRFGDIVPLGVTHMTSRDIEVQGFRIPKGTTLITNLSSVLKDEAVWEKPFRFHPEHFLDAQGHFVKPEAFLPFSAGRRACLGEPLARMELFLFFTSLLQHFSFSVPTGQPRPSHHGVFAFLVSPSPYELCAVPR

Cytochrome P450 2B6 = target: T2, Cytochrome P450 2B6 (Homo sapiens, UniProt P20813); test: Induction of CYP2B6 in human hepatocytes; type: ADME, cell-based
T2 sequence (P20813 whole entry): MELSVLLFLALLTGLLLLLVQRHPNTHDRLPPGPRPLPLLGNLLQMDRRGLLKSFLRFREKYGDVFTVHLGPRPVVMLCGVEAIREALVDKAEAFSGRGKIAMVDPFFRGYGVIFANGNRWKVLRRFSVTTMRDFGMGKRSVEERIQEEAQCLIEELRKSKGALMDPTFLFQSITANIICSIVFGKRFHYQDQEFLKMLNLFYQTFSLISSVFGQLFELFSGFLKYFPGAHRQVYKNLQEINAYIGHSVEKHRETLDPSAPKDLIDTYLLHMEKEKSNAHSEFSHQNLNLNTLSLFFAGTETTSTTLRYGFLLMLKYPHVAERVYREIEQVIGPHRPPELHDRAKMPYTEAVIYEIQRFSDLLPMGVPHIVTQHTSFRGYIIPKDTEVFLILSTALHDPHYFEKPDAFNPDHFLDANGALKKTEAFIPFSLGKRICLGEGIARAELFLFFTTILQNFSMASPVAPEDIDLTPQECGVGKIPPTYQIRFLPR

estrogen receptor = target: T3, estrogen receptor (Homo sapiens, UniProt P03372); test: Inhibition of radioligand binding to estrogen receptor (unknown origin) at 1 uM relative to control
T3 sequence (P03372 whole entry): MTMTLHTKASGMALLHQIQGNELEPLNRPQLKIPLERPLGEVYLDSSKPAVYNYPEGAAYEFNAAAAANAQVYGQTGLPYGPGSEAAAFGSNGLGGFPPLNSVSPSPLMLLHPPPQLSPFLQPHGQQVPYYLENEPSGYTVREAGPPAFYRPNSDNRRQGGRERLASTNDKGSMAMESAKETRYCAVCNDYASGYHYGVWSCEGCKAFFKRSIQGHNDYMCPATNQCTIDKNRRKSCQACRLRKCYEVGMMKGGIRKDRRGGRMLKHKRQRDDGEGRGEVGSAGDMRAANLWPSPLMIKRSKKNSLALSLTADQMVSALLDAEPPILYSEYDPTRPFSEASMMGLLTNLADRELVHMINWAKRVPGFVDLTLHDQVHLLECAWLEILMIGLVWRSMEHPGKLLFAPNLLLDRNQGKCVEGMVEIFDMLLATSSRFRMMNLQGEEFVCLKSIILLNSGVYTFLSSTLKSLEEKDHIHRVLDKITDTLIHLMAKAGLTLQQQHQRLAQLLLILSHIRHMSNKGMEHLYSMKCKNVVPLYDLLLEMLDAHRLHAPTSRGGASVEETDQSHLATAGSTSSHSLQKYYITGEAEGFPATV

Rattus norvegicus [3] = test: (§1) In vivo antagonist activity at glucocorticoid receptor in Sprague-Dawley rat cortisone model of exogenous Cushing's syndrome assessed as inhibition of plasma insulin levels at 7.5 mg/kg, po bid via gavage for 6 days pretreated for 12 hrs followed by cortisone 21-acetate treatment measured 24 hrs after last cortisone 21-acetate treatment; type: functional, organism-based
Procedure, shortened: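 Male Sprague Dawley rats (200-250 g) got vehicle daily for a 3-day baseline, then groups of eight were dosed. Test agent was suspended in DMSO:Tween 80:0.5% HPMC (10:0.1:89.9) and given by oral gavage twice daily for 6 days. Cortisone 21-acetate was given at 30 mg/kg s.c. once daily in 1% methylcellulose. Tail-vein blood was taken 24 h after the last cortisone dose (12 h after the last test dose). Glucose was read with a clinical reagent and insulin by rat ELISA.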

Rattus norvegicus [4] = test: as §1, with “rat” for “rat cortisone model of exogenous Cushing's syndrome”, “reduction in cortisone-induced” for “inhibition of”, “glucose” for “insulin”, “30” for “7.5”; type: functional, organism-based
Procedure, shortened: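 Male Sprague Dawley rats (200-250g), 3-day vehicle baseline, groups of eight. Compound as suspension in DMSO:Tween 80:0.5% HPMC 10:0.1:89.9, oral gavage twice daily for 6 days; cortisone 21-acetate 30mg/kg s.c. daily in 1% methylcellulose. Tail-vein blood 24 h after last cortisone (12 h after last compound); glucose by clinical reagent, insulin by ultrasensitive rat ELISA.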

Molecule `Cn1cc(S(=O)(=O)N2CCC3=Cc4c(cnn4-c4ccc(F)cc4)C[C@]3(C(=O)c3cc(C(F)(F)F)ccn3)C2)cn1` [RELACORILANT] has a pIC50 (Cytochrome P450 1A2) of less than 5.00, an AUC at 24 h [1] of 11700 ng·h/mL and a Cmax [2] of 297 ng/mL. The Emax (Macaca mulatta) was 0%, the pIC50 (Cytochrome P450 2D6) was 5.05 and the Activity (Cytochrome P450 2B6) was “Not Active”. For the same molecule, the inhibition at 1 µM (estrogen receptor) was less than 10%, the inhibition (Rattus norvegicus [3]) was “Active” and the inhibition (Rattus norvegicus [4]) was “Active”.
